The sample as a whole holds a higher share of hits than the screen did.
HUVEC inhibit = human endothelial cell proliferation inhibition. actives 1.1% (n = 86,000). HUVEC proliferation, CellTiter-Glo luminescence, 72 h; stronger effect = lower value. viability, % at 10 µM (by protocol). AID 648;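 active means viability at or below 30%; inactive means viability above 30%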;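 further: 100% = median luminescence of DMSO-only cell control wells on each plate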
Lung fibro prol = blocks proliferation of human lung fibroblasts; LL 47 human lung fibroblast viability, ATP luminescence; stronger effect = lower value; AID 719; viability, % at 10 µM; actives 1.1% (n = 85,000);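 active means viability at or below 50% in the single dose screen; inactive means viability above 50%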;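 further: compound exposure lasted 72 h before the ATP readout; 100% = median luminescence of untreated cell-only wells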
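test system = LL 47 human lung fibroblasts | amount = 1,150 fibroblasts seeded per well | medium = 15% FBS in IMEM | times = overnight cell rest, 72 h compound treatment at 37 °C | measured by = CellTiter-Glo luminescence measuring cellular ATP | read-out = viability percentage against median untreated-cell control | benchmarks = cell-only wells, no compound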
bCat KO growth = beta-catenin-lacking colon tumor cell growth suppression; HCT116 beta-catenin knockout viability, CellTiter-Glo, 60 h; stronger effect = lower value; viability, % at 10 µM; actives 1.5% (n = 140,000); AID 818;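 active means viability at or under a set limit, the compound median less 4 SD, cut at about 6% in these data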;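 further: 0% = Hyamine 1622 control at 20 µM and 100% = untreated cell control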
HCT116 PTEN-null = suppresses growth of cells with PTEN deletion; viability, % at 10 µM; HCT116 PTEN-null viability, CellTiter-Glo, 60 h; stronger effect = lower value; actives 1.2% (n = 140,000); AID 827;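 active means viability at or below a set limit, 4 SD under the median of all tested compounds, cut at about 3.7% in these data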;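 further: PTEN knockout HCT116 line with beta catenin targeted HCT116 as companion control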
H69AR inhibit = growth inhibitors of human H69AR lung tumor cells; actives 6% (n = 85,000); viability, % at 10 µM; H69AR lung tumor viability, ATP luminescence, 72 h; stronger effect = lower value;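 active means viability at or below 40%; inactive means viability above 40%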;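 further: multidrug resistant small cell line overexpressing MRP-1 efflux transporter; 100% = mean luminescence of untreated control wells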
Starred values were filed as active, the others as inactive; · = no result given.

SMILES | HUVEC inhibit | Lung fibro prol | bCat KO growth | HCT116 PTEN-null | H69AR inhibit
Cc1cc(C)nc(N2CCN(c3ncnc4c3cnn4Cc3ccc(Cl)cc3Cl)CC2)n1 | 62.9 | · | · | · | 31.6*
COc1ccc(C(=O)OCCNC(=O)c2ccncc2)cc1OC | · | · | 91.1 | 99.8 | ·
CCc1cccc(Nc2cc(C)nc3ncnn23)c1 | 94.0 | 92.1 | 91.3 | 92.9 | 89.2
CNc1ccc(Br)cc(C(=O)/C=C/c2cc(OC)ccc2OC)c1=O | 79.5 | 89.6 | 7.4 | 11.9 | 0.6*
CCOC(=O)c1c(NC(=O)CSc2nnnn2CC)sc(C)c1C | 101.9 | 84.1 | 92.1 | 101.0 | 30.6*
CCc1ccc2[nH]c(=O)c(CN(CCCN3CCOCC3)C(=O)Nc3cccc(Cl)c3)cc2c1 | 14.6* | 60.8 | 1.9* | 1.9* | 29.3*
CC1CCCCN1S(=O)(=O)c1ccc(S(=O)(=O)N2CCN(c3ccc(F)cc3)CC2)cc1 (stereo not drawn) | 55.7 | 72.4 | 84.9 | 90.4 | 19.3*
O=C(CC(NC(=O)C(F)(F)F)c1ccccc1)Nc1nnc(CCc2ccccc2)s1 (stereo not drawn) | · | · | 97.2 | 88.6 | ·
Cc1nc(NC(=O)c2ccccc2)sc1-c1csc(Nc2ccc(Cl)cc2)n1 | · | · | 81.4 | 68.5 | ·
N#C/C(=C\c1sc(N2CCOCC2)nc1-c1ccccc1)C(=O)Nc1cccc2ccccc12 | · | · | 3.9* | 2.3* | ·
CC(C)(C)C1=C(C#N)C(c2cccnc2)C(C#N)=C(N)O1 (stereo not drawn) | · | · | 100.6 | 104.5 | ·
Cc1ccc(N2C(=O)/C(=C\c3ccc(C(C)C)cc3)N=C2SC2CCOC2=O)cc1 (stereo not drawn) | · | · | 87.1 | 83.7 | ·
CC1CCc2c(sc3nc(SCC(=O)NCc4ccco4)nc(N)c23)C1 (stereo not drawn) | 65.1 | 85.2 | 26.6 | 34.5 | 35.2*
COc1ccccc1-c1nc2cc3ccccc3cc2nc1-c1ccccc1 | · | · | 71.3 | 59.2 | ·
Cc1onc(-c2ccccc2)c1-c1n[nH]c(=S)n1-c1ccccc1 | 104.2 | 102.3 | · | · | 81.4
Cc1nn(Cc2ccc(Cl)cc2Cl)c(C)c1NC(=O)NC12CC3CC(CC(C3)C1)C2 | · | · | 46.9 | 42.1 | ·
COc1ccc(-n2ncc3c(SCC(=O)N4CCN(c5ccccc5OC)CC4)ncnc32)cc1 | 58.2 | 95.6 | 60.1 | 43.2 | 23.3*
CCOc1ccc(NC(=O)c2cc3n(n2)C(C(F)(F)F)CC(c2ccco2)N3)cc1 (stereo not drawn) | 96.7 | 37.5* | 72.2 | 93.3 | 63.1
CN(C)c1nc(-c2ccccc2)c2cnn(Cc3ccccc3)c2n1 | 72.8 | 81.4 | 65.8 | 55.5 | 19.4*
Cc1cc(-c2ccccc2)nc(Cl)c1C#N | · | · | 86.0 | 86.3 | ·
CCC(Oc1ccccc1)C(=O)O/N=C(\N)c1ccc(OC)c(OC)c1 (stereo not drawn) | · | · | 95.1 | 89.9 | ·
CC(=O)NC1(C(Cl)(Cl)Cl)Oc2ccccc2O1 | · | · | 68.5 | 92.4 | ·
O=S1(=O)c2ccccc2N=NN1Cc1cc(Cl)cc(Cl)c1 | 78.2 | 47.0* | 71.3 | 80.0 | 1.2*
CC1CCCC(n2c(=S)[nH]c3ccccc3c2=O)C1C (stereo not drawn) | 71.7 | 90.0 | 83.9 | 77.8 | 21.9*
Cc1ccc(Cl)cc1N1CCN(Cc2nc3c(c(=O)[nH]c(=O)n3C)n2Cc2ccccc2F)CC1 | 42.2 | 85.5 | · | · | 18.8*
SMILES | HUVEC inhibit | Lung fibro prol | bCat KO growth | HCT116 PTEN-null | H69AR inhibit
O=C(/C=C/c1ccccc1)CC(O)(c1ccccc1)C(F)(F)F (stereo not drawn) | 25.7* | 34.9* | 3.9* | · | 2.0*
CC(C)Oc1cccc(-c2cc(C(=O)N3CCN(c4ncccn4)CC3)c3ccccc3n2)c1 | 64.2 | 93.6 | 22.1 | 14.9 | 15.1*
Cc1ccc(-c2nn(-c3ccccc3)c3[nH]c(=O)c(CNCCN(C)C)cc23)cc1 | 42.7 | 74.1 | · | · | 17.2*
COc1cccc(/C=C2\C(=O)C(=O)c3ccccc32)c1 | 71.6 | 77.3 | 91.6 | 100.3 | 5.3*
CCOC(=O)CSC1=C(C#N)C(C)C2=C(CCCC2=O)N1 (stereo not drawn) | 94.7 | 104.8 | 95.0 | 90.5 | 84.7
CCn1c2c(c3cc(Br)ccc31)CCC/C2=N\O | 49.3 | 84.1 | 81.3 | 79.5 | 85.6
CCCCOc1ccc(-c2c(C#N)c(N)nc(SCC(N)=O)c2C#N)cc1 | 66.6 | · | 26.0 | 8.7 | 34.6*
Cc1cc(C)n(-c2nc(NC(C)(C)C)nc(NC(C)(C)C)n2)n1 | · | · | 4.6* | 11.6 | ·
CCN(C(=O)COC(=O)c1cccnc1Nc1ccccc1F)C1CCS(=O)(=O)C1 (stereo not drawn) | · | · | 75.8 | 84.5 | ·
CCOC(=O)Nc1ccc2c(c1)Nc1ccccc1S2 | 51.0 | 92.7 | 83.5 | 75.5 | 94.9
CC12CCC(c3c(C(=O)Nc4nccs4)nn(-c4ccccc4)c31)C2(C)C (stereo not drawn) | 99.7 | 68.8 | 1.4* | 1.6* | 20.4*
Cc1ccc(C(=O)Oc2oc(-c3ccco3)nc2C=Nc2ccc(Cl)cc2)cc1 | 68.8 | 99.5 | 96.5 | 101.5 | 49.6
Cc1ccc(C(=O)CSC2=C(C#N)C(c3ccco3)C3=C(CC(C)(C)CC3=O)N2)cc1 (stereo not drawn) | 78.9 | 86.2 | 89.7 | 89.0 | 70.3
O=C(Nc1ccc(Cl)cc1-c1nc2ccccc2s1)c1ccco1 | 41.5 | 90.0 | 62.9 | 65.5 | 30.1*
CC1CCc2c(sc3nc(CSc4ncn[nH]4)[nH]c(=O)c23)C1 (stereo not drawn) | · | · | 94.5 | 87.3 | ·
O=C(c1ccc(Cl)cc1)c1ccc(CN2C(=O)c3ccccc3C2=O)o1 | 96.4 | 102.9 | 92.2 | 100.7 | 91.5
Cc1cc(C)c2cc(CN(CCN3CCCC3)C(=O)Nc3ccc(F)cc3)c(=O)[nH]c2c1 | 55.2 | 94.4 | 24.7 | 39.0 | 75.1
Nc1ccccc1Nc1ccccc1 | 77.0 | 82.1 | 72.4 | 64.1 | 10.7*
COc1ccc(NC(=O)C(CC(C)C)NC(=O)c2ccccc2C)cn1 (stereo not drawn) | 88.4 | · | 95.1 | 99.3 | 91.1
CCOc1ccc(S(=O)(=O)Nc2cc(OC)c(OC)cc2C(=O)O)cc1 | · | · | 97.5 | 101.1 | ·
O=C(CC(O)(c1ccccc1)C(F)(F)C(F)F)c1cccs1 (stereo not drawn) | 88.7 | 93.2 | 96.6 | 89.0 | 99.1
Cc1cc2ncn(S(=O)(=O)c3ccc(S(=O)(=O)N4CCCCCC4)cc3)c2cc1C | 89.4 | 97.5 | · | · | 35.4*
CN1CCN(C(=O)c2cn(C)c3ccc(S(=O)(=O)N(C)C4CCCCC4)cc3c2=O)CC1 | 108.5 | 95.8 | 93.5 | 91.2 | 99.6
C=CCn1c(SC(C)C(=O)NCc2ccc3c(c2)OCO3)nc2scc(-c3ccccc3)c2c1=O (stereo not drawn) | 74.0 | 94.5 | 80.8 | 66.3 | 33.6*
Fc1cccc(Cl)c1CSc1nnnn1-c1ccc2c(c1)OCO2 | 88.6 | 92.5 | 63.3 | 71.6 | 15.4*
Cc1ccc(SC(=O)COc2ccccc2C)cc1 | 72.6 | 94.2 | 90.5 | · | 1.7*

Bioassay records as filed in PubChem BioAssay.
